CaV13 ICDI inh = Primary screen for inhibitors of IQ motif and Ca2+-dependent inactivation inhibitor domain binding in CACNA1D, Förster resonance energy transfer in living cells, …. 340,000 compounds, 0.098% hits. AID 743397. HEK cells, CFP/YFP FRET ICDI-IQ, plate reader, 10 min; percent FRET-ratio fall versus neutral wells. inhibition, % at 12.3 µM;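 active = mean replicate inhibition of at least 30% and at least 1% of replicates passing that level; inconclusive = only one of the two criteria is met; inactive = neither criterion is met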;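 also: 0% = median of the neutral control wells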
GAA850 FXN act = increases GAA850 frataxin promoter reporter activity | HEK293 lucGAA850 FXN promoter luciferase reporter, 24 h; percent of 10 µM SAHA response | activation, % at 6 µM | 360,000 compounds, 0.56% hits;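 active = activation above the average of all compounds screened plus 3 SD, cutoff fixed separately per campaign, cut at about 7.5% in these data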;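 also: 0% = DMSO wells and 100% = 10 µM SAHA wells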
GSIS activator = GLuc luminescence reporter in INS-1E cells, primary screen for activators of glucose-dependent secretion of insulin; activation, % at 16.6 µM; 370,000 compounds, 0.61% hits; INS-1E GLuc reporter insulin secretion, 2-3 h; AID 743287;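 active = lowest replicate activation of at least 40%, so every replicate reaches that level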;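 also: 0% = median of neutral control wells and 100% = median of IBMX positive control wells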
Xi reactivation = reactivates the inactive X chromosome in mouse fibroblasts; XiGFP mouse fibroblasts, % GFP-positive cells imaging, 3 d; cells co-treated with 5-aza-dC sensitizer; scaled so ellipticine positive control = 100%; activation, % at 7.58 µM; 360,000 compounds, 0.055% hits; AID 743238;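 active = mean normalized replicate activation at least 10% and every replicate at or above 10%; inconclusive = only one of the two criteria met; inactive = mean below 10% and not all replicates reach 10%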;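 also: 0% = median of on-plate neutral control wells and 100% = ellipticine 6 µM median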
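Schedule: 3 d treatment, 15 min room-temperature fixation; system: 68-5-11 XiGFP fibroblast line; buffer or medium: DMEM plus 5-aza-dC sensitizer; control set: ellipticine 6 µM positive control; compound: one concentration, pinned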
The depositor's hits bear a star; ! = a repeat was not active. Only some compounds are listed: those with a hit (about 1% of all), similar ones and a draw of the others.

How did S=C(NCc1ccccc1)Nc1ccc2cn[nH]c2c1 do in these assays?
CaV13 ICDI inh: -5; GAA850 FXN act: 0; GSIS activator: 40*; Xi reactivation: 0

What do the screens show for `CN(C(=O)c1ccc(C#N)cc1)c1nnc(-c2cnccn2)s1`?
CaV13 ICDI inh: -17; GAA850 FXN act: 0; GSIS activator: 46*; Xi reactivation: 0

Results for CCC(=O)N1CCc2cc(OC)c(OC)cc2C1COc1ccccc1OC (configuration not stated) ?
CaV13 ICDI inh: 1; GAA850 FXN act: 3; GSIS activator: 48*; Xi reactivation: 0

What do the screens show for `CC(=O)NCc1ccc(-c2nc3ccccc3s2)cc1`?
CaV13 ICDI inh: -22; GAA850 FXN act: 3; GSIS activator: 0; Xi reactivation: 0

Results for O=C(c1cc(-c2ccccc2)nc2ccccc12)N1CCCC1 ?
CaV13 ICDI inh: -3; GAA850 FXN act: 1; GSIS activator: 44*; Xi reactivation: 0

How did COc1ccc([C@@H]2CC=CC[C@H](C)Oc3ccccc3C(=O)N(C)[C@@H](C)C(=O)N2)c(OC)c1 (mixture of isomers) do in these assays?
GSIS activator: -19; Xi reactivation: 0

What do the screens show for `COc1ccc(C=CC(=O)c2ccc3cc(OC)c(OC)cc3c2)cc1OC`?
CaV13 ICDI inh: -5; GAA850 FXN act: -3; Xi reactivation: 0

How did COc1ccc(-c2nnc(Nc3nc4c(OC)cccc4s3)o2)cc1 do in these assays?
CaV13 ICDI inh: -9; GAA850 FXN act: 4

What do the screens show for `Cc1ccc(S(=O)(=O)Nc2ccc3c(c2)C(=O)N([C@H](C)CO)C[C@@H](C)[C@@H](CN(C)S(=O)(=O)c2c(C)noc2C)OCCCC[C@H](C)O3)cc1`?
GSIS activator: -15; Xi reactivation: 0

What do the screens show for `O=C(CSc1nc2ccccc2c(=O)n1CCCO)NCc1ccccc1`?
CaV13 ICDI inh: -5; GAA850 FXN act: 2

How did Cc1ccc(S(=O)(=O)Nc2ccc3c(c2)C(=O)N([C@H](C)CO)C[C@@H](C)[C@@H](CN(C)C(=O)Nc2ccc4c(c2)OCO4)OCCCC[C@H](C)O3)cc1 do in these assays?
GSIS activator: -1; Xi reactivation: 0

How did C[C@H](CO)N1C[C@H](C)[C@H](CN(C)Cc2ccc(Cl)c(Cl)c2)OCCCC[C@H](C)Oc2ccc(NS(=O)(=O)c3ccc(F)cc3)cc2C1=O do in these assays?
GSIS activator: -12; Xi reactivation: 0

What do the screens show for `CCOC(=O)C1=C(C)N(c2ccccc2)C(=O)/C1=C\c1cccs1`?
CaV13 ICDI inh: -6; GAA850 FXN act: 2; GSIS activator: 88*; Xi reactivation: 0

How did CN(c1ccc(C(=O)N2CCN(Cc3ccc4c(c3)OCO4)CC2)cc1)S(=O)(=O)c1ccccc1 do in these assays?
CaV13 ICDI inh: -3; GAA850 FXN act: -4; GSIS activator: -27

How did COc1ccc(C(=O)Nc2ccc(N3CCN(c4ccc(OC)cc4)CC3)c(C#N)c2)cc1 do in these assays?
CaV13 ICDI inh: -1; GAA850 FXN act: 0

What do the screens show for `CO[C@H](CN(C)Cc1cc(F)ccc1F)[C@@H](C)CN(C(=O)Nc1ccc(F)cc1)[C@@H](C)CO`?
GSIS activator: -13; Xi reactivation: 0

How did Cc1cccc(OCC(=O)NNc2c3ccccc3nc3ccccc23)c1 do in these assays?
CaV13 ICDI inh: -6; GAA850 FXN act: -1; GSIS activator: 0

How did CCc1ccc(OCC(=O)NC(=S)Nc2ccc(C)cc2C)c(Br)c1 do in these assays?
CaV13 ICDI inh: -4; GAA850 FXN act: 1; GSIS activator: 41*

What do the screens show for `COc1cc2cnc(-c3ccsc3)cc2cc1OC`?
CaV13 ICDI inh: -6; GAA850 FXN act: 5; GSIS activator: 50*; Xi reactivation: 0

Results for CCc1ccccc1OCC(=O)Nc1ccc(N2CCCC2)cc1C ?
CaV13 ICDI inh: -6; GAA850 FXN act: -2; GSIS activator: 7; Xi reactivation: 37*

Results for CCC(=O)N(C)C[C@H]1Oc2cc(-c3cccc(F)c3)ccc2S(=O)(=O)N([C@@H](C)CO)C[C@@H]1C ?
GSIS activator: -21; Xi reactivation: 0

Results for CC(C)Cn1c2c(c(=O)[nH]c1=O)C(C(F)(F)F)(C(F)(F)F)N=C(CCC1CCCCC1)N2 ?
CaV13 ICDI inh: -9; GAA850 FXN act: 1; GSIS activator: 54*

What do the screens show for `O=C(NCC[C@@H]1CC[C@H](NS(=O)(=O)c2ccc(F)cc2)[C@@H](CO)O1)Nc1ccc(F)cc1`?
GSIS activator: -11; Xi reactivation: 0

What do the screens show for `Cc1nc(NC(=O)c2cccc(-c3cc4ccccc4oc3=O)c2)ccc1Br`?
CaV13 ICDI inh: -5; GAA850 FXN act: -1; GSIS activator: 73*; Xi reactivation: 0

How did CCCNC(=O)N1[C@H](CO)[C@@H]2c3ccccc3N(C(=O)c3ccc(F)cc3)C[C@@H]21 do in these assays?
GSIS activator: -8; Xi reactivation: 0

How did CCCC(=O)Nc1ccc2c(c1)C(=O)N(C)[C@H]1CC[C@H](CC(=O)Nc3ccccc3F)O[C@@H]1CO2 do in these assays?
GSIS activator: 2; Xi reactivation: 0

Results for CCOC(=O)c1ccc2c(c1)sc(=NC(=O)c1ccco1)n2CCOC ?
CaV13 ICDI inh: -5; GAA850 FXN act: 1; GSIS activator: 65*; Xi reactivation: 0

How did CC(C)NC(=O)/C(C#N)=C/c1cccc(NC(=O)c2ccccc2Cl)c1 do in these assays?
CaV13 ICDI inh: -5; GAA850 FXN act: 0; GSIS activator: -22; Xi reactivation: 0

How did O=C(NCc1ccccc1)c1cccc2c1C(=O)c1ccc(/C=C/c3ccccc3)cc1S2(=O)=O do in these assays?
CaV13 ICDI inh: -35; GAA850 FXN act: 2; GSIS activator: 13; Xi reactivation: 18*

Results for CCOC(=O)c1sc(NC(=O)/C=C/c2ccccc2)nc1C ?
CaV13 ICDI inh: 2; GAA850 FXN act: 3; GSIS activator: 4; Xi reactivation: 0

What do the screens show for `OC1(C#Cc2c(-c3ccsc3)sc3ccccc23)CCCCC1`?
CaV13 ICDI inh: -5; GSIS activator: 88*; Xi reactivation: 0

How did Cc1ccc(CNc2nc(NCc3ccccc3)nc3ccsc23)c(C)c1 do in these assays?
CaV13 ICDI inh: -6; GAA850 FXN act: -3; GSIS activator: 196*; Xi reactivation: 0

Results for Cc1ccccc1NC(=O)C[C@H]1CC[C@H]2[C@@H](COc3ccc(NC(=O)NC(C)C)cc3C(=O)N2C)O1 ?
GSIS activator: 15; Xi reactivation: 0

How did CCOc1ccc(-c2noc(CCC(=O)NC)n2)cc1OCC do in these assays?
CaV13 ICDI inh: -5; GAA850 FXN act: 3; GSIS activator: 56*

Screens deposited in PubChem BioAssay by several laboratories.
